Results on three molecules are retold here after ChEMBL document CHEMBL2046392, “Synthesis and evaluation of carbocyanine dyes as PRMT inhibitors and imaging agents” (Eur J Med Chem, 2012).

In data set [1] the target is Protein arginine N-methyltransferase 1 (Homo sapiens) (UniProt Q99873). Put plainly: Inhibition of His-tagged PRMT1 expressed in Escherichia coli BL21(DE3) cells assessed as residual activity using [14C]-S-adenosyl-L-methionine and histone H4 peptide at 100 uM after 8 mins by scintillation counting. A digest of the protocol: (§1)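 50 mM HEPES pH 8.0, 0.5 mM DTT, 1 mM EDTA, 50 mM NaCl, 30°C; 2 μM H4(1-20), 5 μM [14C]AdoMet, inhibitor preincubated 5 min, started with 0.05 μM enzyme, 8 min; P81 filter binding, scintillation.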
Chain of Protein arginine N-methyltransferase 1 (Homo sapiens) (Q99873 whole entry, looked up): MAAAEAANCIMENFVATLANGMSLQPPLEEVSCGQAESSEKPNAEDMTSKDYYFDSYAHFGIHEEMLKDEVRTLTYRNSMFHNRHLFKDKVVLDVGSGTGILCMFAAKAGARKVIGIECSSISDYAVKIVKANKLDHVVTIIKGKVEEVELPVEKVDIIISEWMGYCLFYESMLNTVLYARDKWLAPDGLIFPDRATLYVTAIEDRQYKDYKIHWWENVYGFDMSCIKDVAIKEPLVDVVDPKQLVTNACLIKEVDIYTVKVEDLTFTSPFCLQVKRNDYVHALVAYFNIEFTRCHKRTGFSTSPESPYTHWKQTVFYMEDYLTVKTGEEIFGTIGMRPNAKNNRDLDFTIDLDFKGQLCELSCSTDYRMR

Data set [2] concerns HeLa. Put plainly: Cell cycle arrest in human HeLa cells assessed as accumulation at S phase after 24 hrs by propidium iodide staining-based flow cytometric analysis (reference value: 12.2%). Format: functional. A digest of the protocol: (§2)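 HeLa cells (1 × 10^6, exponential growth) exposed to compound for 24 or 48 h; collected, fixed in ice-cold 70% ethanol, stored at 4°C, rinsed in PBS, stained with 40 μg/ml propidium iodide plus RNase A; DNA content by flow cytometry, cell-cycle subpopulations as percentages. Tested at 0.3, 1, 2.5 and 5 μM (24 h).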
For orientation: Flow cytometry measures light scatter and fluorescence of single cells or particles in a stream.

Data set [3] deals with Protein arginine N-methyltransferase 3 (Homo sapiens, UniProt O60678). Put plainly: Inhibition of His6X-tagged PRMT3 expressed in Escherichia coli BL21(DE3) cells using [14C]-S-adenosyl-L-methionine and R4 peptide after 8 mins by scintillation counting.
Chain of Protein arginine N-methyltransferase 3 (O60678 whole entry): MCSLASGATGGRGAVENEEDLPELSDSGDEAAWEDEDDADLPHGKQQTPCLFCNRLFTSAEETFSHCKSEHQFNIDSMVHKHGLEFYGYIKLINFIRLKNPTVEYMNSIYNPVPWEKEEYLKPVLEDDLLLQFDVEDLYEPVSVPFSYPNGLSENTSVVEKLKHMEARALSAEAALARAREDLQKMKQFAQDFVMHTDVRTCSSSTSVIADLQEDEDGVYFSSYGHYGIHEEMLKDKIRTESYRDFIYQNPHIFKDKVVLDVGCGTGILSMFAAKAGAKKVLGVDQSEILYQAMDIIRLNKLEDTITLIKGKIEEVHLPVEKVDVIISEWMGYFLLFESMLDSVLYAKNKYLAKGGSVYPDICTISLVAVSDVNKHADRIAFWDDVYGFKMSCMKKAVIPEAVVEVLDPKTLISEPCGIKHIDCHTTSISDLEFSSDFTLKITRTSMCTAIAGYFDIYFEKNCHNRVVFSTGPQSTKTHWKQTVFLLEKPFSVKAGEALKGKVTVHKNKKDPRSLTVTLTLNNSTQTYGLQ
Data set [4] is described as follows: Cellular uptake in human HeLa cell nucleus at 2 to 5 uM after 6 hrs by fluorescent microscopic analysis. Format: ADME, cell-based. An outline of the steps:
(§3)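 HeLa cells seeded on coverglass overnight, treated with 0, 2 or 5 μM for 6 h (DMSO control), fixed 10 min in 4% paraformaldehyde at room temperature. Bright-field images under visible light; NIR fluorescence by confocal microscopy with 633 nm excitation and 715–785 nm long-pass emission.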

The target of data set [5] is Protein arginine N-methyltransferase 5 (Homo sapiens, UniProt O14744). Put plainly: Inhibition of His6X-tagged PRMT5 expressed in Escherichia coli BL21(DE3) cells using [14C]-S-adenosyl-L-methionine and histone H4 peptide after 8 mins by scintillation counting.
Chain of Protein arginine N-methyltransferase 5 (O14744 whole entry): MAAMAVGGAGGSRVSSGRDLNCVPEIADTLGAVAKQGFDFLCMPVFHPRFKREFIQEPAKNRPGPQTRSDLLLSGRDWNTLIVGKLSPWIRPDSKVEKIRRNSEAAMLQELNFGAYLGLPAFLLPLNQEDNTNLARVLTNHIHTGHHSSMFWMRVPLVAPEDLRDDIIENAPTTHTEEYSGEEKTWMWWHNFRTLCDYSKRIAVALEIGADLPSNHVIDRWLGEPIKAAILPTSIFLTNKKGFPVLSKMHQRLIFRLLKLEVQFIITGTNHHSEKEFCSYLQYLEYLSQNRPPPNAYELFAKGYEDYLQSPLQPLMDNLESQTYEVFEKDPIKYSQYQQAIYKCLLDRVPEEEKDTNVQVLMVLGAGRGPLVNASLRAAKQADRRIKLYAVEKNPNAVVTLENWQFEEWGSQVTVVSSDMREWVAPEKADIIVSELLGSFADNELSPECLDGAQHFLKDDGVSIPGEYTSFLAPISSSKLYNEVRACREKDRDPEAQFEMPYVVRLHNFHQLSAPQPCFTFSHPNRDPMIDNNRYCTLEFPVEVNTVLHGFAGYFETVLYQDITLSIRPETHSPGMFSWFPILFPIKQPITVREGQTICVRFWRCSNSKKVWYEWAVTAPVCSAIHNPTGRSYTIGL
A short description of data set [6]: Cellular uptake in human HeLa cell around nucleus at 2 to 5 uM after 6 hrs by fluorescent microscopic analysis. Format: ADME, cell-based. An outline of the steps: as §3
Data set [7] addresses Protein arginine N-methyltransferase 6 (Homo sapiens, UniProt Q96LA8). Put plainly: Inhibition of His6X-tagged PRMT6 expressed in Escherichia coli BL21(DE3) cells using [14C]-S-adenosyl-L-methionine and histone H3(1-31) peptide after 8 mins by scintillation counting.
A short description of data set [8]: Cellular uptake in human HeLa cell cytoplasmic vesicles at 2 to 5 uM after 6 hrs by fluorescent microscopic analysis. Format: ADME, cell-based. An outline of the steps: as §3
Data set [9] can be described thus: Cellular uptake in human HeLa cell cytoplasmic vesicles at 2 to 5 uM after 6 hrs by bright field microscopic analysis. Format: ADME, cell-based. A digest of the protocol:
as §3

The test system of data set [10] is HeLa. Briefly: Cell cycle arrest in human HeLa cells assessed as accumulation at G2/M phase at 1 uM after 24 hrs by propidium iodide staining-based flow cytometric analysis (reference value: 29.2%). Format: functional. A digest of the protocol: as §2
For data set [11], the system named is HeLa. Briefly: Induction of apoptosis in human HeLa cells assessed as increase in sub-G1 peak at 2.5 to 5 uM after 48 hrs by propidium iodide staining-based flow cytometric analysis. Format: functional, cell-based. A digest of the protocol:
as §2

Data set [12] addresses Protein arginine N-methyltransferase 1 (Homo sapiens) (UniProt Q99873). The following applies: 4 uM.
For data set [13], the system named is HeLa. Briefly: Cell cycle arrest in human HeLa cells assessed as accumulation at G1 phase at 1 uM after 24 hrs by propidium iodide staining-based flow cytometric analysis (reference value: 57.2%). Format: functional. A digest of the protocol: as §2
A short description of data set [14]: Cellular uptake in human HeLa cell nucleus after 6 hrs by bright field microscopic analysis. Format: ADME, cell-based. A digest of the protocol:
as §3

Data set [15] concerns HeLa. Put plainly: Cell cycle arrest in human HeLa cells assessed as accumulation at S phase at 1 uM after 24 hrs by propidium iodide staining-based flow cytometric analysis (reference value: 12.2%). Format: functional. A digest of the protocol: as §2
A short description of data set [16]: Inhibition of His-tagged PRMT1 Y152A mutant expressed in Escherichia coli BL21(DE3) cells assessed as residual activity using [14C]-S-adenosyl-L-methionine and histone H4 peptide at 4 uM measured after 8 mins by scintillation counting. An outline of the steps:
as §1

The source made the active and inactive calls. No cut-off for these calls is given here.

Chain of Protein arginine N-methyltransferase 6 (Q96LA8 whole entry): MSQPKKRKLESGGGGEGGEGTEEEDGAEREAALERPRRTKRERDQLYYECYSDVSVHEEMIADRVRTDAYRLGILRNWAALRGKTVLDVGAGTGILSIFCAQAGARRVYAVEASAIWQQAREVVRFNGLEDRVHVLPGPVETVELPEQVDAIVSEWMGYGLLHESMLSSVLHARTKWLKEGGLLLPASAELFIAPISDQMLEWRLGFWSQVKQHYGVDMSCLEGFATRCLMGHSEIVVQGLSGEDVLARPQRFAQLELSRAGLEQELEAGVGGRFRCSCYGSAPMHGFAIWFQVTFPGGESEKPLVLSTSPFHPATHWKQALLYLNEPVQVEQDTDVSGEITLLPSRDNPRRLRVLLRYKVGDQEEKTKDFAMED

Take `COc1ccc2c(c1)C(C)(C)C(/C=C/C=C/C=C1\N(C)c3ccc(OC)cc3C1(C)C)=[N+]2C`: the Activity in data set [1] worked out at 95%.

Consider `CN1\C(=C/C=C(Cl)/C=C/C2=[N+](C)c3ccccc3C2(C)C)C(C)(C)c2ccccc21`, for which the Activity in data set [1] was found to be 80%.

What is called IC50 is the concentration needed to halve the response being measured. A low value points to inhibition by little substance. What is called inhibition is the change of the read-out against control, counted positive when it falls. In the case of `CCn1/c(=C\C=C\C2=[N+](CC)c3cccc4cccc2c34)c2cccc3cccc1c32.[I-]`, the outcome with HeLa [2] and in the data set on HeLa [11] was Active. Also, the IC50 in [3] came to 8.3 µM; in data set [5], 9.1 µM; in [7], 12.6 µM. Further, the Drug uptake result is “Active” in data set [4]; “Active” in data set [6]; “Active” in data set [8]; “Active” in data set [9]; “Dose-dependent effect” in [14]. For the same molecule, the Activity with HeLa [10] is recorded as 13.9%; in the data set with HeLa [13] it was 23.6%; with HeLa [15] it was 56.5%. The molecule further came in with an inhibition in [12] of 92%. Also, in data set [16], the inhibition entry is “Active”.
